Here are results for 31 compounds from ChEMBL document CHEMBL1139834, “Synthesis and structure-activity relationships of new benzodioxinic lactones as potential anticancer drugs” (J Med Chem, 2007).

Series [1] relates to L1210. The experiment in a line: Cytotoxicity against mouse L1210 cell line. The settings on record: for pIC50: Mus musculus, L1210; for Activity: mouse, l1210. Details: Activity: concentration or dose not given beside the values. Format: cell-based. An outline of the steps: (§1)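 Cells grown at 37 °C under 5% CO2 in medium with 2 mM L-glutamine, penicillin, streptomycin and 20% heat-inactivated horse serum. Drug in DMSO (0.5% final) added to exponentially growing cells seeded at 0.8 × 10^5 cells/mL. Coulter counting in quadruplicate at 48 h (L1210) or 96 h (HT-29). IC50 from probit of % growth inhibition versus log dose; four independent runs in triplicate.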

A further series concerns HT-29. Description: Cytotoxicity against human HT29 cell line. The class given is cell-based. Put shortly:
as §1

The test system of series [2] is L1210. The experiment in a line: Cell cycle arrest in mouse L1210 cell line by accumulation at G2/M phase at 1 uM after 24 hrs. Format: functional. Put shortly: (§2)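 L1210 cells in RPMI 1640 with 2 mM L-glutamine, penicillin, streptomycin and 20% heat-inactivated horse serum, 5% CO2, 37 °C, exposed to several drug concentrations. Cells fixed in 70% ethanol, washed, stained 30 min at room temperature with propidium iodide plus RNAse in PBS, then flow cytometry. Read-out is percentage of cells in each cycle phase after 24 h exposure.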

The subject of series [3] is L1210. Description: Cell cycle arrest in mouse L1210 cell line by accumulation at G2/M phase at 5 uM after 24 hrs. The class given is functional. Put shortly: as §2
For series [4], the system named is L1210. The experiment in a line: Cell cycle arrest in mouse L1210 cell line by accumulation at 8N phase at 5 uM after 24 hrs. Format: functional. Put shortly:
as §2

For another series, the species on record is Homo sapiens. The experiment in a line: Inhibition of topoisomerase 2 assessed by DNA cleavage complex formation assay. Put shortly:
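Cleavage complex formed on pYRG plasmid DNA by human topoisomerase II purified from placenta. Linear DNA product quantified by densitometry relative to ellipticine.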

Series [5] can be described thus: Effect on DNA sequence recognition assessed by DNase I footprinting assay. Format: functional.
The test system of series [6] is L1210. Description: Cell cycle arrest in mouse L1210 cell line by accumulation at G2 phase at 1 uM after 24 hrs. Format: functional. An outline of the steps: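 L1210 cells grown in RPMI 1640 with 2 mM L-glutamine, penicillin, streptomycin and 20% heat-inactivated horse serum at 37 °C, 5% CO2, then drug-exposed (methods 21 h; footnote 24 h). Ethanol (70%) fixed, then washed. Stained 30 min at room temperature in PBS with […] RNase and propidium iodide. Flow cytometry gives % cells in each cycle phase.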

In series [7] the test system is L1210. Description: Cell cycle arrest in mouse L1210 cell line by accumulation at 8N phase at 20 uM after 24 hrs. Format: functional. Put shortly: as §2

Each structure is given as a SMILES string. pIC50: −log10 of the molar value. Active and inactive are the calls of the source. No cut-off for these calls is given here.

In the series on L1210 [1], `CCCCCc1c2c(c(C)c3c1C(=O)OC3)Oc1ccc(OC)cc1O2` had a pIC50 below 5.00 and an Activity of 78%. The compound also had a pIC50 with HT-29 below 5.00.
As for `CCCc1c2c(c(C)c3c1C(=O)OC3)Oc1ccccc1O2`, the pIC50 in the series on L1210 [1] and in the series on HT-29 was below 5.00 throughout. The compound also had an Activity with L1210 [1] of 111%.
For `Cc1c2c(c(CCCCCC(=O)O)c3c1Oc1ccccc1O3)C(=O)OC2`, the pIC50 in the series on L1210 [1] and with HT-29 was below 5.00 in each case.
Turning to `COc1cccc2c1C(=O)c1c(O)c3c(c(O)c1C2=O)C[C@@](O)(C(=O)CO)C[C@@H]3O[C@H]1C[C@H](N)[C@H](O)[C@H](C)O1` [DOXORUBICIN], the values for the pIC50 in the series on L1210 [1] and with HT-29 were 7.54 and 6.32, respectively. In addition, the Activity with L1210 [2] worked out at 86%.
`CCCCCCc1c2c(c(C)c3c1C(=O)OC3)Oc1ccccc1O2`: the Activity in the series with L1210 [3] and in the series with L1210 [4] was 86% in each case. In addition, the pIC50 was 5.70 with L1210 [1] and 6.42 in the series on HT-29.
For the compound `Cc1c2c(c(CC(C)CC(C)(C)C)c3c1C(=O)OC3)Oc1ccccc1O2` (stereo not drawn), in the series with L1210 [1], the pIC50 was below 5.00 and the Activity worked out at 70%. For the same compound, the pIC50 with HT-29 is below 5.00.
In the series with L1210 [1], `CCCCCc1c2c(c(C)c3c1Oc1cc(OC)ccc1O3)C(=O)OC2` showed a pIC50 below 5.00 and an Activity of 70%. The compound further gave a pIC50 in the series with HT-29 below 5.00.
Regarding `CCCCCCCCc1c2c(c(C)c3c1C(=O)OC3)Oc1ccccc1O2`, the pIC50 with L1210 [1] and in the series with HT-29 was below 5.00 throughout.
`Cc1c2c(c(CCCCC#N)c3c1Oc1ccccc1O3)C(=O)OC2`: the pIC50 is 4.11 with L1210 [1] and 4.62 in the series with HT-29.
For `CCCCCCCc1c2c(c(C)c3c1Oc1ccccc1O3)C(=O)OC2` the same measures were below 5.00 and 4.66.
Consider `CCCCCc1c2c(c(C)c3c1Oc1ccccc1O3)C(=O)OC2`, for which the Activity with L1210 [3] and with L1210 [4] was 35% each time. Further, the pIC50 in the series with L1210 [1] is 5.14; with HT-29, 5.04.
Turning to `CC1OC(=O)C2=C1Oc1ccccc1O2` (stereo not drawn), the pIC50 in the series on L1210 [1] and in the series on HT-29 was below 5.00 each time.
`CCCCCCc1c2c(c(C)c3c1Oc1ccccc1O3)C(=O)OC2`: in the series on L1210 [1], the pIC50 is below 5.00 and the Activity was determined as 118.3%. Also, the pIC50 in the series with HT-29 was 4.74.
Turning to `Cc1c2c(c(CCCCCC#N)c3c1Oc1ccccc1O3)C(=O)OC2`, in the series filed under Homo sapiens, the result was inactive. The results for the pIC50 in the series with L1210 [1] and with HT-29 were 6.27 and 6.92, respectively. The Activity with L1210 [4] turned out to be 88%.
Take `CCCCCCc1c2c(c(C)c3c1C(=O)SC3)Oc1ccccc1O2`: the pIC50 in the series with L1210 [1] was 4.72; with HT-29, 4.46.
For `Cc1c2c(c(CCCCCN)c3c1Oc1ccccc1O3)C(=O)OC2` the same measures were 4.89 and 5.24.
As for `CNCCCCc1c2c(c(C)c3c1C(=O)OC3)Oc1ccccc1O2`, the Activity in the series with L1210 [3] and in the series with L1210 [4] was 86% each time. In addition, the pIC50 in the series on L1210 [1] was 5.62; in the series with HT-29, 6.27.
Take `Cc1c2c(c(C)c3c1Oc1ccccc1O3)C(=O)OC2`: the negative logarithm of the IC50 (pIC50) in the series on L1210 [1] and with HT-29 was below 4.00 throughout.
As for `CCCCCc1c2c(c(C)c3c1C(=O)OC3)Oc1ccccc1O2`, the Activity in the series on L1210 [3] and in the series on L1210 [4] was 80% each time. Moreover, the result (in the series filed under Homo sapiens; in series [5]) was inactive. Besides, the figures for the pIC50 with L1210 [1] and in the series on HT-29 were 5.74 and 6.92, respectively.
In the case of `CCCc1c2c(c(C)c3c1Oc1ccccc1O3)C(=O)OC2`, the pIC50 in the series with L1210 [1] and in the series with HT-29 was below 5.00 in each case. Moreover, the Activity with L1210 [1] was 115%.
Turning to `CCc1c2c(c(C)c3c1Oc1ccccc1O3)C(=O)OC2`, the pIC50 in the series on L1210 [1] and in the series on HT-29 was below 5.00 in each case.
As to `CCCCCCc1c2c(c(CCCCCC)c3c1Oc1ccccc1O3)C(=O)OC2`, the pIC50 with L1210 [1] and in the series with HT-29 was below 5.00 throughout.
In the case of `Cc1c2c(c(CCCCCC#N)c3c1C(=O)OC3)Oc1ccccc1O2`, the pIC50 in the series with L1210 [1] and in the series with HT-29 was below 5.00 each time.
With `CCCCc1c2c(c(C)c3c1Oc1ccccc1O3)C(=O)OC2`, the pIC50 was below 4.00 with L1210 [1] and 4.75 with HT-29.
The compound `Cc1c2ccncc2c(C)c2c1[nH]c1ccccc12` [ELLIPTECINE] registered an Activity with L1210 [6] of 50%. Besides, the pIC50 in the series on L1210 [1] is 6.72; in the series with HT-29 it was 4.83.
For `Cc1c2c(c(C)c3cnccc13)Oc1ccccc1O2`, the pIC50 was 5.92 in the series with L1210 [1] and 4.66 in the series with HT-29.
For `Cc1c2c(c(CCCCC(=O)O)c3c1Oc1ccccc1O3)C(=O)OC2` the same measures were 4.05 and below 5.00.
For `Cc1c2c(c(CC(C)CC(C)(C)C)c3c1Oc1ccccc1O3)C(=O)OC2` (stereo not drawn) the same measures were 4.87 and below 5.00.
For `CCCCCCCCc1c2c(c(C)c3c1Oc1ccccc1O3)C(=O)OC2` the same measures were below 5.00 and below 5.00.
`CCCCCCCc1c2c(c(C)c3c1C(=O)OC3)Oc1ccccc1O2` returned an Activity in the series on L1210 [7] of 70%. For the same compound, the pIC50 is 5.41 in the series with L1210 [1] and 5.72 in the series with HT-29.
For `CCc1c2c(c(C)c3c1C(=O)OC3)Oc1ccccc1O2`, the pIC50 in the series on L1210 [1] and with HT-29 was below 5.00 in each case.
